Source: PubChem (The Scripps Research Institute Molecular Screening Center)
M1 antag – blocks human M1 muscarinic receptor; CHO-K1 hM1, Fluo-8 calcium fluorescence, ACh EC80 antagonist; inhibition, % at 3 µM; 1.3% of 360,000 active;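 active = percent inhibition above its own plate's cutoff, namely the mean of that plate's compound wells plus 3 SD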;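 also: peak over basal fluorescence ratio during 140 s after agonist addition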
CHRM1 agonist – agonists of human M1 muscarinic receptor. activation, % at 3 µM. 0.33% of 360,000 active. CHO-K1 hM1, Fluo-8 calcium fluorescence, agonist mode; 0% DMSO, 100% acetylcholine EC100. P11229;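 active = activation above the run's mean compound activation plus 3 SD, cut at about 16% in these data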;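 also: peak over basal fluorescence ratio within a 140 s kinetic read after compound addition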
M5 PAM – positive allosteric modulators of human muscarinic M5 receptor; CHO-K1 hM5, Fluo-8 calcium, ACh EC20 PAM; 0% = ACh EC20, 100% = ACh EC100; 0.3% of 360,000 active; activation, % at 3 µM; AID 624038;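 active = activation above the run cutoff, the mean activation of all test compounds plus 3 SD, cut at about 18% in these data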
Target sequence (P08912 whole entry, looked up): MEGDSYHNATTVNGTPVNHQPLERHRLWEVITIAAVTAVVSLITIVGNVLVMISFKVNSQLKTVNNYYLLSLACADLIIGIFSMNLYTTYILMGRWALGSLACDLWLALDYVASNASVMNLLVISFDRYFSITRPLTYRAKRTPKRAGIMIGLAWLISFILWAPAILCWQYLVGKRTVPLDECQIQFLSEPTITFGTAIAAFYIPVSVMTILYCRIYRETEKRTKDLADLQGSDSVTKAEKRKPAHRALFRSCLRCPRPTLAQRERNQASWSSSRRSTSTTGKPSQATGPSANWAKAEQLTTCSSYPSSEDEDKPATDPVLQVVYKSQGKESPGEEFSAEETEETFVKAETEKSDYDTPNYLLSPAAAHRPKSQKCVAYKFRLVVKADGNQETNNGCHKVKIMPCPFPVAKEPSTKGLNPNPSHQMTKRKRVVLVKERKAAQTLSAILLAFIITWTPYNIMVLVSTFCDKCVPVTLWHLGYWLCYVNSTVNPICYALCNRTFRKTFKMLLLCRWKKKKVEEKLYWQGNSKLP
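Assay system: CHO-K1 hM5 cells / Incubation: Fluo-8 loading 80 min at 37 °C plus 30 min room temperature / Technique: Fluo-8 calcium dye fluorescence, kinetic read / Repeats: single replicate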
CHRM1 PAM – positive allosteric modulators of human M1 muscarinic receptor; P11229; CHO-K1 hM1, Fluo-8 calcium fluorescence, ACh EC20; 0% = ACh EC20, 100% = maximal ACh; activation, % at 3 µM; 0.088% of 360,000 active; in the data active = activation above about 19%, passing the limit was not always enough
CHRM5 agonist – CHRM5 agonism in calcium assay. AID 624037. CHO-K1 hM5 cells, Fluo-8 calcium fluorescence; 0% DMSO wells, 100% maximal acetylcholine response. 0.19% of 360,000 active. P08912. activation, % at 3 µM;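 active = activation above the run's mean over test compounds plus 3 SD, cut at about 23% in these data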;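 also: signal is peak over basal fluorescence ratio across the kinetic read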
CHRM5 antagonist – blocks acetylcholine activation of human M5 receptor; CHO-hM5 cells, Fluo-8 calcium fluorescence, ACh EC80; AID 624040; P08912; inhibition, % at 3 µM; 0.59% of 360,000 active;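 active = inhibition above a per-plate cutoff, the mean of that plate's test compounds plus 3 SD, cut at about 27% in these data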
A number is an active result; - = inactive; . = no result shown. Only some compounds are listed: those with a hit (about 2% of all), similar ones and a draw of the others.

SMILES	M1 antag	CHRM1 agonist	M5 PAM	CHRM1 PAM	CHRM5 agonist	CHRM5 antagonist
CCN(CC)CCOC(=O)c1ccc(NC(=O)c2ccc(Cl)c(S(=O)(=O)N3CCCCCC3)c2)cc1	98	-	-	-	-	37
CCN(CC)c1ccc(C2C(C(=O)OC(C)C)C(=O)CC(C)(O)C2C(=O)OC(C)C)cc1 (centres undefined)	30	-	-	-	-	-
COc1ccc(/C=C/C(=O)O)cc1S(=O)(=O)NCc1ccco1	-	-	25	-	-	-
CC(C)C[C@H]1CN(CCCC[C@H]2CNC(=O)C(=O)N2Cc2ccccc2)C(=O)C(=O)N1CC1CCCCC1	.	.	-	.	-	-
O=S(=O)(NC1CCCCC1N1CCCCC1)c1ccccc1 (centres undefined)	-	-	-	-	-	-
O=C(Oc1ccc(Br)cc1C(=S)N1CCCC1)c1ccccc1Cl	-	-	20.3	-	-	-
O=S1(=O)CCS(=O)(=O)C1c1ccccc1	-	-	20	-	-	-
Cc1cc(NC(=O)CCC(=O)N(Cc2ccco2)C(C(=O)NC2CCCC2)c2ccccc2F)no1 (centres undefined)	-	-	-	-	-	-
O=C(c1cc2ccccc2cc1OCC(O)CN1CCCCC1)N1CCCCC1 (centres undefined)	33	-	-	-	-	-
Cc1ccc(OCc2nc3ccccc3n2C(C(=O)Nc2c(C)cccc2C)C2CC2)cc1 (centres undefined)	.	.	-	.	-	-
CCN1/C(=C\C(=S)Nc2ccccc2)Sc2ccccc21	-	-	-	-	-	-
CN1CCN(C(=O)CN(c2cccc(Cl)c2)S(=O)(=O)c2ccccc2)CC1	28	-	-	-	-	-
Cc1nn(C)cc1CNC(=O)c1cc2n(n1)C(C(F)(F)F)CC(c1cccs1)N2 (centres undefined)	23	-	-	-	-	-
COc1ccc(C(C(=O)NC(C)(C)C)N(CCC(C)C)C(=O)CCC(=O)Nc2cc(C)on2)cc1 (centres undefined)	-	-	-	30	-	-
COCCn1cnnc1SCC(=O)Nc1cccc(S(=O)(=O)N(C)c2ccccc2)c1	-	-	-	-	-	-
NC(=NCc1ccc2c(c1)OCO2)NC(=O)c1ccccc1	24.4	-	-	-	-	-
CCOC(=O)c1cc(C)n(-c2c(C)n(C)n(-c3ccccc3)c2=O)c1C	34.1	-	-	-	-	-
CCOC(=O)c1ccc(NC(=O)CCc2nc(-c3ccccc3Cl)no2)cc1	-	-	-	-	-	-
C[C@@H]1CN([C@@H](C)CO)C(=O)CCCn2cc(nn2)CO[C@H]1CN(C)S(=O)(=O)c1ccc(-c2ccccc2)cc1	-	-	-	-	-	-
COc1ccccc1Cc1c(-c2ccco2)nc2ccc(C)cn12	-	-	-	-	-	-
CC(C)(C)NC(=O)C1(C)CCC(=O)N1CC(F)(F)F (centres undefined)	-	-	-	-	-	-
COc1cc(C=C2CCCC(=Cc3ccc(OCC4CO4)c(OC)c3)C2=O)ccc1OCC1CO1 (centres undefined)	-	-	-	-	-	-
O=C(Nc1cccc(OC(F)(F)F)c1)C1Cc2c(-c3ccccc3Oc3ccccc3)ccnc2O1 (centres undefined)	-	-	-	-	-	-
COc1cc(C(O)c2nc(-c3ccccc3OC)cs2)ccc1F (centres undefined)	-	-	-	-	-	-
CCCNS(=O)(=O)c1cc2c(cc1Br)CCN2C(=O)CC	-	-	22.6	-	-	-
SMILES	M1 antag	CHRM1 agonist	M5 PAM	CHRM1 PAM	CHRM5 agonist	CHRM5 antagonist
CN(CC1CCCN(CCc2cccc(C(F)(F)F)c2)C1)C(=O)c1cc2ccccc2o1 (centres undefined)	52	-	-	-	-	-
CC1(c2nnnn2Cc2ccccc2)CCC(=O)N1CCCn1ccnc1 (centres undefined)	.	.	-	.	-	-
O=c1c2ccccc2nnn1Cc1nnc(-c2ccccc2Br)o1	-	16	-	-	-	-
FC(F)(F)Sc1ccc(NC(=S)NCc2ccccc2)cc1	40	-	-	-	-	28
Cn1c(=O)n(C)c2cc([N+](=O)[O-])c(N3CCN(S(=O)(=O)c4ccc5ccccc5c4)CC3)cc21	-	-	-	-	-	-
CC(C)Cc1ccc(C(C)C(=O)Nc2ccccc2O)cc1 (centres undefined)	69	36	-	-	41	50
